From ChEMBL document CHEMBL1157704, “Potent activity against K562 cells by polyamide-seco-CBI conjugates targeting histone H4 genes” (Bioorg Med Chem, 2010)
The source made the active and inactive calls. The rule behind the calls is not given here.

Columns and labels:
[1] = system: histone H4c gene fragment DNA (human); assay: Binding affinity to 5'-AGAAAA-3' sequence of 223 bp human histone H4c gene fragment DNA assessed as DNA alkylating activity at 50 to 100 nM after 15 hrs by PAGE
K562 [2] = assay: Cytotoxicity against human K562 cells by MTS assay; type: functional, cell-based
Outline: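 Proliferation of K562 cells (ATCC, standard culture) was read as mitochondrial conversion of the MTS tetrazolium to formazan, using the CellTiter 96 Aqueous One reagent. EC50 was derived from these readings.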

K562 [3] = assay: Induction of apoptosis in human K562 cells assessed as non-viable necrotic cells at 250 nM after 48 hrs by annexin-V FITC and propidium iodide staining-based FACS analysis; type: functional
Outline: (§1)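 Treated K562 cells […] stained with Annexin V-FITC/propidium iodide. Apoptosis was scored by two-dimensional flow cytometry at a core FACS facility.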

K562 [4] = assay: Downregulation of histone H4C mRNA expression in human K562 cells at 250 nM after 48 hrs by real-time PCR analysis; type: functional
Outline: (§2)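 Treated K562 cells were assayed by one-step real-time RT-PCR. Reverse transcription ran 50 °C for 10 min, then hot-start polymerase activation at 95 °C for 15 min. Cycling was 45 cycles of 95 °C 15 s, 55 °C 30 s and 72 °C 30 s. Levels were normalized to GAPDH mRNA; error shown as standard deviation.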

K562 [5] = assay: Induction of apoptosis in human K562 cells assessed as viable cells at 250 nM after 48 hrs by annexin-V FITC and propidium iodide staining-based FACS analysis; type: functional; settings: K562, 48 h, read-out: Activity
Outline: as §1

K562 [6] = assay: Induction of apoptosis in human K562 cells assessed as late apoptotic cells at 250 nM after 48 hrs by annexin-V FITC and propidium iodide staining-based FACS analysis; type: functional
Outline: as §1

K562 [7] = assay: Cell cycle arrest in human K562 cells assessed as increase in accumulation at G2/M phase at 250 nM after 48 hrs propidium iodide staining-based FACS analysis; type: functional
Outline: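 K562 cells (ATCC, b3a2 Bcr-Abl) exposed to polyamide in culture medium and pelleted at 200g for 5 min. Pellets resuspended in PBS, fixed in prechilled 70% ethanol and stained with propidium iodide (50 µg/mL). DNA content read by flow cytometry as G0–G1, S and G2–M fractions; sub-2C DNA taken as fragmentation/apoptosis.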

K562 [8] = assay: Induction of apoptosis in human K562 cells assessed as early apoptotic cells at 250 nM after 48 hrs by annexin-V FITC and propidium iodide staining-based FACS analysis; type: functional
Outline: as §1

K562 [9] = assay: Downregulation of histone H4E mRNA expression in human K562 cells at 250 nM after 48 hrs by real-time PCR analysis; type: functional, cell-based
Outline: as §2

SMILES	Activity [1]	EC50 (K562 [2])	Activity (K562 [3])	Activity (K562 [4])	viability at 0.25 µM (K562 [5])	Activity (K562 [6])	Activity (K562 [7])	Activity (K562 [8])	Activity (K562 [9])
CC(=O)Nc1cc(C(=O)Nc2cc(C(=O)NCCC(=O)N[C@@H](CCNC(=O)c3cc(NC(=O)c4nc(NC(=O)c5cc(NC(=O)c6nc(NC(C)=O)cn6C)cn5C)cn4C)cn3C)C(=O)Nc3cn(C)c(C(=O)Nc4cc(C(=O)Nc5ccc6[nH]c(C(=O)N7CC(CCl)c8c7cc(O)c7ccccc87)cc6c5)n(C)c4)n3)n(C)c2)n(C)c1 (some centres undefined)	Active	17 nM	–	–	–	–	–	–	–
CN(C)CCCNC(=O)CCNC(=O)c1cc(NC(=O)c2cc(NC(=O)c3cc(NC(=O)c4cc(NC(=O)[C@H](CCNC(=O)CCCc5ccc(N(CCCl)CCCl)cc5)NC(=O)c5nc(NC(=O)CCNC(=O)c6nc(NC(=O)c7nccn7C)cn6C)cn5C)cn4C)cn3C)cn2C)cn1C	–	–	1.39%	inactive	83.4%	8.88%	Active	6.37%	inactive
CC(=O)Nc1cn(C)c(C(=O)Nc2cc(C(=O)Nc3cn(C)c(C(=O)Nc4cc(C(=O)NCCCC(=O)Nc5cn(C)c(C(=O)Nc6cc(C(=O)Nc7ccc8[nH]c(C(=O)N9CC(CCl)c%10c9cc(O)c9ccccc%109)cc8c7)n(C)c6)n5)n(C)c4)n3)n(C)c2)n1 (centres undefined)	Active	33 nM	–	–	–	–	–	–	–
CC(=O)Nc1cc(C(=O)Nc2cc(C(=O)NCCC(=O)N[C@@H](CCNC(=O)c3cc(NC(=O)c4nc(NC(=O)CCNC(=O)c5nc(NC(C)=O)cn5C)cn4C)cn3C)C(=O)Nc3cn(C)c(C(=O)Nc4cc(C(=O)Nc5ccc6[nH]c(C(=O)N7CC(CCl)c8c7cc(O)c7ccccc87)cc6c5)n(C)c4)n3)n(C)c2)n(C)c1 (some centres undefined)	Active	38 nM	–	–	–	–	–	–	–
CN(C)CCCNC(=O)CCNC(=O)c1cc(NC(=O)c2cc(NC(=O)c3cc(NC(=O)c4cc(NC(=O)[C@@H](CCNC(=O)CCCc5ccc(N(CCCl)CCCl)cc5)NC(=O)c5nc(NC(=O)CCNC(=O)c6nc(NC(=O)c7nccn7C)cn6C)cn5C)cn4C)cn3C)cn2C)cn1C	–	300 nM	1.1%	52%	78.1%	10.6%	Active	10.3%	Active
CN(C)CCCNC(=O)CCNC(=O)c1cc(NC(=O)c2cc(NC(=O)c3cc(NC(=O)c4nc(NC(=O)[C@@H](CCNC(=O)CCCc5ccc(N(CCCl)CCCl)cc5)NC(=O)c5cc(NC(=O)c6cc(NC(=O)CCNC(=O)c7nccn7C)cn6C)cn5C)cn4C)cn3C)cn2C)cn1C	–	81 nM	3.69%	81%	76.8%	9.12%	Active	10.4%	Active
